# An excerpt weighted towards active compounds, which were near 4.6% of everything screened.
# Arrestin-AP2 inh: blocks beta-arrestin peptide binding to AP2 adaptin. 340,000 compounds, 0.31% hits. AID 504490. FITC-arrestin peptide / GST-AP2 beads, flow cytometry; AP2 beta2 appendage carries R879A mutation. inhibition, % at 10 µM;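 active means inhibition above a set limit, near 3 SD of compounds lacking own fluorescence, cut at about 54% in these data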;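 further: plate controls were DMSO wells for no effect and 5 µM unlabelled arrestin peptide for full effect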
#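 System: GST-AP2 R879A glutathione beads. Medium: PBS with 0.05% Tween 20 and 0.1% BSA. Also added: FITC-arrestin peptide, 50 nM. Incubation: 12 min plus 1 h, RT. Measured by: high-throughput flow cytometry of beads, ex 488, em 535 nm. Evaluation: percent drop in bead-associated FITC signal.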
# PolyA inhibitor: yeast polyadenylation inhibition | S. cerevisiae SKY197-pL101 polyadenylation reporter, beta-gal luminescence; efflux-impaired pdr1/pdr3 knockout yeast; score 100 = 6 SD above DMSO | activity score, % at 12 µM | 300,000 compounds, 0.02% hits;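 active means lowest replicate activity score at least 50, where 100 means six control SD above control mean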;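 further: yeast exposed to compound for 9 h at 30 °C; higher score means more reporter readthrough which indicates perturbed polyadenylation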
# NALP3 yeast inh: NALP3 inhibition in yeast | inhibition, % at 10 µM | 330,000 compounds, 0.39% hits | Yeast reconstituted NLRP3/ASC/caspase-1, beta-gal luminescence, 24 h;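 active means inhibition of 50% or more; inactive means inhibition below 50%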;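 further: plate controls were induced DMSO wells for no effect and uninduced yeast grown without galactose for full effect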
# ALR inh: inhibitors of human sulfhydryl oxidase ALR | purified ALR, DTT oxidation, H2O2 HRP-luminol luminescence | inhibition, % (concentration not given with the values) | 290,000 compounds, 3.8% hits;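 active means mean replicate inhibition above about 79%, with every replicate also reaching it, limit read from the data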
# Target sequence (P55789 whole entry, looked up): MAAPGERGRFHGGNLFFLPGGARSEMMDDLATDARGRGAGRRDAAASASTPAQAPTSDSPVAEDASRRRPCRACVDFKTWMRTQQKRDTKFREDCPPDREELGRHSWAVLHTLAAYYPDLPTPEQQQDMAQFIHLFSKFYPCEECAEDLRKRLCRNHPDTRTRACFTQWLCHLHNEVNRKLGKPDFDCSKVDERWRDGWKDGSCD
# NALP1 yeast inh: blocks the NALP1 inflammasome reconstituted in yeast; S. cerevisiae NALP1/ASC/caspase-1 growth, X-gal OD620, 72 h; inhibition, % at 10 µM; 280,000 compounds, 0.61% hits; AID 2071; in the data active means inhibition mostly above about 24%, no sharp cut-off; inactive means mostly below about 32%
# DSG3 Ab inh: human desmoglein-3 autoantibody binding inhibition. P32926. 310,000 compounds, 0.48% hits. AID 588358. DSG3-coupled beads, scFv-anti-DSG3-GFP binding, flow cytometry; active compounds read low. binding (percent of control), % at 10 µM;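 active means binding more than 3 SD below its plate's average and above zero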;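 further: hits lower antibody fragment binding to DSG3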
# Active calls of the source: *; ? = inconclusive; . = no result shown.
SMILES,Arrestin-AP2 inh,PolyA inhibitor,NALP3 yeast inh,ALR inh,NALP1 yeast inh,DSG3 Ab inh
O=S(=O)(Nc1ccccc1O)c1ccc(Cl)nc1,27,-9,20,99*,-8,85
Clc1ccc2nc(CSc3nnc(-c4c[nH]c5ccccc45)o3)cn2c1,4,.,.,.,.,42*
O=S(=O)(O)Sc1ccccc1,.,.,.,.,.,105
COc1ccc(-c2nc(CS(=O)(=O)CC(=O)NCCc3ccccc3)c(C)o2)cc1,3,14,16,-4,7,98
C/C(=N/NC(=O)c1ccc(-c2ccccc2)cc1)c1cc(O)cc(O)c1,5,.,14,99*,3,106
CC(C)N(c1nnc(N)s1)C(C)C,2,15,12,97*,-88,.
Nc1nc(Nc2ccccc2)n[nH]1,-2,-1,-5,98*,12,82
CCN1C(=S)SC(=O)C1=C1C=C(C)N(CCO)C(C)=C1,16,-26,15,99*,-8,100
CCOC(=O)C1=C(C)NC2=C(C(=O)CC(C)(C)C2)C1c1ccc2c(c1)CCCN2C (configuration not stated),6,26,8,99*,5,115
COCCCN(C(=S)Nc1cc(Cl)cc(Cl)c1)C(C)c1ccncc1 (configuration not stated),-4,-9,-1,-5,68*,122
CN(C(=O)c1cc(-c2cccs2)nn1-c1ccccc1)C1CCS(=O)(=O)C1 (configuration not stated),.,.,.,.,.,101
Cc1ccc(NC(=O)CSc2ccc(C(N)=O)cc2[N+](=O)[O-])cc1,16,-7,-1,2,20,96
CCC1CCCCN1C(=O)c1ccc(OC2CCN(C(=O)CCOC)CC2)cc1 (configuration not stated),27,-9,-7,1,-12,.
CC(Sc1n[nH]c(-c2cccs2)n1)C(=O)N1CCCC1 (configuration not stated),-3,.,-2,-3,.,125
COCCCNC(=O)C(=O)NCC(c1ccco1)N1CCN(c2ccc(OC)cc2)CC1 (configuration not stated),-2,0,16,31,-11,.
O=C(OCC(=O)N1CCc2ccccc2C1)c1c(F)cccc1Cl,15,.,10,.,.,.
O=C(Nc1ccc(N2CCOCC2)cc1)Nc1ccc2nsnc2c1,43,12,19,86*,-9,98
Cc1ccn2cc(-c3cccc(S(=O)(=O)N4CC(C)OC(C)C4)c3)nc2c1 (configuration not stated),1,-6,-17,97*,2,86
CCOC(=O)c1cc2c(=O)n3ccccc3nc2n(Cc2ccco2)c1=NC(=O)c1ccccc1OCC,0,8,7,90*,18,103
c1csc(-c2nc(NCC3CCCO3)c3ccccc3n2)c1 (configuration not stated),23,-11,28,.,5,.
CC(=O)Nc1ccc(S(=O)(=O)NNC(=O)c2ccc3c(c2)OCO3)cc1,7,-1,4,15,17,.
Cc1ccc(CSCc2ccc(C(=O)NC3CC3)o2)cc1,-3,21,24,-10,17,77
CCC(C(=O)Nc1ccccn1)c1ccccc1 (configuration not stated),31,1,19,2,.,101
CC(NC(=O)c1ccc(N(C)C)cc1)C1CC2CCC1C2 (configuration not stated),2,.,.,.,-2,116
O=C(CSC1=NCCN1)NC(c1ccccc1)c1ccccc1,3,25,0,99*,4,101
SMILES,Arrestin-AP2 inh,PolyA inhibitor,NALP3 yeast inh,ALR inh,NALP1 yeast inh,DSG3 Ab inh
C/C(=N\NC(=O)c1cccc(N/N=C(\C)c2ccc([N+](=O)[O-])cc2)c1)c1ccc([N+](=O)[O-])cc1,27,?,17,-4,.,79
CCSc1nnc(-c2cc(Br)ccc2N=Cc2c(C)[nH]n(-c3ccccc3)c2=O)c(=O)[nH]1,3,-2,12,11,-1,102
COc1ccc(S(=O)(=O)N2CCCCC2)cc1NC(=O)c1ccc(OC)c(OC)c1,1,.,12,.,.,102
CCN(CC)c1ccc(C(=O)OCc2cc(=O)oc3cc(O)ccc23)cc1,-3,-7,9,0,13,86*
O=C(NCCc1ccccc1)c1nc2c(nnn2Cc2ccccc2Cl)c(=O)[nH]1,20,1,8,63,1,100
CCC1CCCCN1CCCCOc1cccc(Cl)c1 (configuration not stated),28,5,33,-11,22,101
OCn1ncn(-c2ccccc2)c1=S,-1,22,16,92*,6,98
Cc1ccc(Cn2ncn(-c3ccccc3)c2=O)cc1,8,-4,15,-14,12,94
COc1cc2c(cc1NC(=O)/C=C/c1ccccc1)oc1ccccc12,-2,-3,20,-2,4,100
O=c1cc(CN2CCCCCC2)nc2sccn12,8,11,14,-9,12,107
Cc1ccc(Nc2c(-c3ccc(N(C)C)cc3)nc3ncccn23)cc1,1,-7,21,68,-4,93
O=[N+]([O-])c1cc(S(=O)(=O)O)cc([N+](=O)[O-])c1NN(c1ccccc1)c1ccccc1,20,2,13,99*,8,92
Oc1ccc(-c2nc3ncccn3c2Nc2ccc3c(c2)OCO3)cc1,11,-15,6,99*,-3,104
COc1ccc(NC(=O)CSc2nc3ncccc3[nH]2)cc1OC,5,-10,10,96*,2,102
COc1ccc2c(c1)CSC(c1ccccc1)C2=O (configuration not stated),.,.,.,.,.,103
CCn1c(-c2ccc(N(C)C)cc2)nc2ccccc21,18,-29,7,99*,20,.
O=C(NC1CC1)c1ccc(CSCc2cccc(F)c2)o1,1,-5,10,99*,12,98
O=C(NCCCn1ccnc1)C(=O)NCC(c1ccco1)N1CCN(c2ccc(F)cc2)CC1 (configuration not stated),9,15,7,98*,-7,101
COC(=O)c1ccc(/C=C2\N=C(SC)SC2=O)cc1,8,2,10,99*,-15,.
CCN1CCN(CC(O)COc2ccc3c(c2)CCC3)CC1 (configuration not stated),2,-5,12,-2,35,100
Cc1cc(O)ccc1N=Cc1c(C(F)(F)F)[nH][nH]c1=O,1,12,10,99*,15,103
COc1ccc(Nc2nccc(-c3cccc(N)c3)n2)cc1,0,12,35,99*,10,?
COc1cc(C2C(C#N)=C(N)N(c3cccnc3)C3=C2C(=O)CCC3)ccc1O (configuration not stated),5,4,-1,?,-12,105
O=C(O)CC1S/C(=N/N=C/c2ccc(-c3ccc(Cl)cc3[N+](=O)[O-])o2)NC1=O (configuration not stated),17,-23,11,82*,-12,98
Clc1ccc2[nH]c3c(NCCCN4CCOCC4)ncnc3c2c1,0,8,8,-9,-1,120
CC(C)c1ccc(NC2CCCN(C(=O)c3cccs3)C2)cc1 (configuration not stated),30,-17,16,99*,-6,107
Oc1cc(O)cc(/C=C/c2ccc(O)c(O)c2)c1,10,.,19,99*,.,124
